Only a selection was taken, and hits are over-represented in it overall.
FXN GAA850 act: FXN promoter activators, primary screen, cell-based, luciferase luminescence, HEK293 lucGAA850; activation, % at 6 µM; HEK293 lucGAA850 FXN promoter luciferase reporter, 24 h; percent of 10 µM SAHA response; hit rate 0.56% among 360,000;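 active = activation above the average of all compounds screened plus 3 SD, cutoff fixed separately per campaign, cut at about 7.5% in these data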;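 also: 0% = DMSO wells and 100% = 10 µM SAHA wells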
CHOP inh: inhibitors of CHOP promoter induction, primary screen, cell-based, unfolded protein response, luciferase reporter; CHO-K1 CHOP-promoter luciferase, tunicamycin-induced, 15-18 h; inhibition, % at 10 µM; hit rate 3.8% among 220,000; AID 2732, 2010;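 active = compounds that reduced the stress-induced luciferase reporter signal by more than about 70% of percent inhibition, limit read from the data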;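 also: 0% = tunicamycin plus vehicle and 100% = wells without tunicamycin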
UPR XBP1 act: activators of adaptive XBP1 UPR arm, primary screen, cell-based, CHO-XBP1 luciferase reporter, luminescence, uHTS; IRE1-XBP1 UPR activation; percent of tunicamycin response, DMSO as zero; activation, % at 20 µM; hit rate 0.33% among 330,000;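 active = versus positive control, 20 µM dose yields 30% or more activation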;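 also: 100% = tunicamycin at 10 µg/mL and 0% = DMSO only wells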
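Material: IRE1-XBP1 luciferase reporter CHO line / Quantity: one thousand reporter cells per well / Buffer or medium: F12 with 10% serum / Compound: 20 µM single concentration, DMSO 1% / Times: 6 h treatment, 37 °C / Detection: Steady-Glo luciferase glow luminescence, 10 min after reagent addition / Benchmarks: tunicamycin high, DMSO low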
UPR CHOP act: activators of apoptotic CHOP UPR arm, primary screen, cell-based, CHO-CHOP luciferase reporter, luminescence, uHTS; UPR activation; percent of tunicamycin response over DMSO baseline; activation, % at 10 µM; hit rate 0.34% among 330,000; AID 449763, 2010;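 active = at 10 µM dose, activation of 40% or more, normalized to positive control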;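 also: 100% = tunicamycin at 10 µg/mL and 0% = DMSO alone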
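Assay system: CHO cells with stable CHOP pathway luciferase reporter; Buffer or medium: F12 plus 10% serum; Times: 16-18 h cell attachment, then 6 h compound exposure, 37 °C; Signal: luciferase luminescence; Read-out basis: percent activation relative to tunicamycin control; Control set: tunicamycin high control, DMSO low control.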
Numbers without * were called inactive; · = no result shown.

SMILES	FXN GAA850 act	CHOP inh	UPR XBP1 act	UPR CHOP act
CC1NC(=O)c2cccnc2-n2c1nc1cc(F)ccc1c2=O (centres undefined)	-1	·	·	·
Cc1onc(-c2ccccc2)c1C(=O)n1nnc2ccccc21	1	-43	-3	0
COC(=O)c1c(C)oc2ccc(N(C(=O)c3ccncc3)S(=O)(=O)c3ccc4ccccc4c3)cc12	1	53	-2	4
COc1ccc(/C=C/C(=O)Nc2cc(C(F)(F)F)ccc2Cl)cc1	1	74*	0	-1
OC(CN1CCN(c2ccccc2)CC1)Cn1c2ccccc2c2ccccc21 (centres undefined)	-1	80*	-3	1
O=c1[nH]cnc2c1sc1nc3c(c(-c4ccc(Cl)cc4)c12)CCC3	2	85*	-3	1
CCNc1nc(N2CCOCC2)nc(N(c2ccccc2)c2ccccc2)n1	-1	72*	2	0
CCC(C)Sc1nc2c(c(=O)[nH]1)C(c1cccs1)C1=C(CCCC1=O)N2 (centres undefined)	-2	82*	1	-1
Oc1ccc2ccccc2c1CNc1ccccc1	4	·	·	·
O=C1CN(C(=O)c2ccc(Br)o2)C(c2ccc(F)cc2)c2cc(Cl)ccc2N1 (centres undefined)	-1	69	0	-2
CCCC(C)(C)C(=O)N1CCC1(C)C(=O)Nc1cccc(OC)c1 (centres undefined)	0	·	·	·
CCCNC(=O)C1(C)CCN(C(=O)c2c(F)ccc(C)c2F)C1 (centres undefined)	-1	·	·	·
O=C(Nc1ccc(Cl)cc1)Nc1nnc(-c2ccncc2)s1	-2	87*	·	·
CN(C)Cc1csc(NC(=O)Nc2ccccc2Cc2ccccc2)n1	1	·	·	·
Fc1ccc(-c2cc(C(F)(F)F)nc(NCc3cccs3)n2)cc1	0	72*	0	0
COc1cc(OC)cc(C(=O)NC(=S)NNC(=O)[C@H]2C[C@@H]2c2ccccc2)c1	2	8	-4	2
Cc1cccc(OCc2nc(C#N)c(NCc3ccc4c(c3)OCO4)o2)c1	1	57	1	2
S=c1[nH]c2ccc3ccccc3c2[nH]1	1	9	4	1
CC(C)[C@H](NC(=O)OC(C)(C)C)c1nnc(SCC(=O)Nc2ccc(Br)cc2)o1	1	73*	-3	1
CCOC(=O)C1=C(N)OC2=C(C(=O)CC(C)(C)C2)C1C1CCCCC1 (centres undefined)	-1	96*	0	-1
O=[N+]([O-])c1cc(CN2CCN(c3ccccc3)CC2)c(O)c2ncccc12	-4	77*	14	10
CC(/C=C1\SC(=O)N(CC(=O)Nc2cccc(O)c2)C1=O)=C\c1ccccc1	1	95*	5	1
COC(=O)c1c(NC(=O)C2CC2)sc2c1CCCC2	1	77*	1	0
COc1ccc(Nc2cc(C)nc(NCc3ccccc3)n2)cc1	0	63	5	7
OC(c1ccccc1)(c1nc(-c2ccc(F)c(Cl)c2)cs1)C(F)(F)F (centres undefined)	2	·	·	·
SMILES	FXN GAA850 act	CHOP inh	UPR XBP1 act	UPR CHOP act
CN(C)c1ccc(NC(=O)CSc2nc3ccccc3c(=O)n2C2CCCCC2)cc1	-3	32	-2	2
Cc1ccc(Cn2c(NCCc3ccccc3)nc3c2c(=O)n(C)c(=O)n3C)cc1	2	79*	-1	0
Clc1cccc(C2CCN(Cc3nc(COc4ccccc4)no3)C2)c1 (centres undefined)	1	4	1	0
COc1ccc(Cl)cc1NC(=O)CSc1nnc(COc2ccccc2)n1C	-3	80*	-3	1
CC(=O)c1ccc(NC(=O)CCCN2C(=O)/C(=C/C(C)=C/c3ccccc3)SC2=S)cc1	-2	26	-1	1
CC1CCc2nc(NC(=O)C3COc4ccccc4O3)sc2C1 (centres undefined)	-7	79*	-9	-6
O=[N+]([O-])c1cccnc1NCCNc1ncc(C(F)(F)F)cc1Cl	3	75*	3	6
CCOC(=O)N1CCN(S(=O)(=O)c2ccc(C(=O)Nc3nc4ccccc4s3)cc2)CC1	-1	26	2	7
Cc1csc(CN(C)C(=O)CC2C(=O)NCCN2Cc2ccccc2C)n1 (centres undefined)	-1	·	·	·
CCCc1ccc(/C=C2\C(=O)c3ccccc3C(O)=C2C(=O)OCC)cc1	·	86*	4	11
COc1ccc(/C=C/c2ccc3cccc(O)c3n2)cc1Br	1	·	-1	6
N#Cc1nc(COc2ccccc2F)oc1NCCc1ccccc1	3	80*	0	3

Screening data from PubChem BioAssay.
